Assay results as given in ChEMBL document CHEMBL6109036, “Azo derivatives of monoterpenes as anti-Helicobacter pylori agents: from synthesis to structure-based target investigation” (RSC Med Chem, 2025).
In brackets after ≈: the same amount, converted by molar mass.

Columns and labels:
Helicobacter pylori [1] = assay: Bactericidal against Helicobacter pylori measured after 72 hrs of incubation under microaerophilic conditions by modified broth dilution method; format: functional
Procedure, shortened: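 Wells with no visible growth in the MIC assay spotted (10 μL) onto Skirrow agar. Plates incubated 72 h at 37 °C, microaerophilic, 100% humidity. Triplicate, on at least three different days.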

[2] = Cytotoxicity against human HIEC-6 cells assessed as cell viability measured after 72 hrs by MTT assay
Helicobacter pylori [3] = assay: Anti-bacterial activity against Helicobacter pylori Clinical isolate F4 measured after 72 hrs incubation by modified broth dilution method; format: functional
[4] = Cytotoxicity against SV40-immortalized non-tumorigenic human GES1 cells assessed as cell viability measured after 72 hrs by Alamar blue assay; format: toxicity, cell-based
Procedure, shortened: (§1)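 GES-1 cells grown in RPMI with 10% FCS, glutamine, pen/strep and 10 mM HEPES at 37 °C, 5% CO2. Exposed to increasing concentrations for 24, 48 or 72 h. Alamar blue then added for 4 h at 37 °C and read at 540 and 630 nm. Percent reduction relative to untreated cells (100%).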

Helicobacter pylori [5] = assay: Bactericidal activity against Helicobacter pylori Clinical isolate F1 measured after 72 hrs of incubation under microaerophilic conditions by modified broth dilution method; format: functional; details: read-out: MBC99.9
Procedure, shortened: (§2)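 H. pylori (NCTC 11637, F1, 23, F4). Wells with no visible growth in the MIC assay spotted (10 μL) onto Skirrow agar. Plates incubated 72 h at 37 °C, microaerophilic, 100% humidity. MBC = concentration killing 99.9% of the initial inoculum. Triplicate, on at least three different days.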

[6] = Cytotoxicity against SV40-immortalized non-tumorigenic human GES1 cells assessed as cell viability measured after 48 hrs by Alamar blue assay; format: toxicity, cell-based; procedure, shortened: as §1
Staphylococcus aureus [7] = assay: Anti-bacterial activity against Gram-positive Staphylococcus aureus ATCC 29213 measured after 24 hrs incubation by modified broth dilution method; details: ATCC 29213, 24 h
[8] = Cytotoxicity against human HIEC-6 cells assessed as cell viability measured after 24 hrs by MTT assay
Helicobacter pylori [9] = assay: Anti-bacterial activity against Helicobacter pylori Clinical isolate 23 measured after 72 hrs incubation by modified broth dilution method; format: functional
Escherichia coli [10] = assay: Anti-bacterial activity against lactose fermenting Escherichia coli ATCC 25922 measured after 24 hrs incubation by modified broth dilution method; details: ATCC 25922, 24 h
Staphylococcus aureus [11] = assay: Bactericidal against Gram-positive Staphylococcus aureus ATCC 29213 measured after 24 hrs of incubation by broth microdilution method; details: ATCC 29213, 24 h, read-out: MBC99.9
Helicobacter pylori [12] = assay: Bactericidal activity against Helicobacter pylori NCTC 11637 measured after 72 hrs of incubation under microaerophilic conditions by modified broth dilution method; format: functional; details: read-out: MBC99.9; procedure, shortened: as §2
Helicobacter pylori [13] = assay: Bactericidal against Helicobacter pylori Clinical isolate F4 measured after 72 hrs of incubation under microaerophilic conditions by modified broth dilution method; format: functional; details: read-out: MBC99.9; procedure, shortened: as §2
[14] = Cytotoxicity against human HIEC-6 cells assessed as cell viability measured after 48 hrs by MTT assay
Escherichia coli [15] = assay: Bactericidal against lactose fermenting Escherichia coli ATCC 25922 measured after 24 hrs of incubation by broth microdilution method; details: ATCC 25922, 24 h, read-out: MBC99.9
Helicobacter pylori [16] = assay: Anti-bacterial activity against Helicobacter pylori measured after 72 hrs incubation by modified broth dilution method; format: functional
Helicobacter pylori [17] = assay: Anti-bacterial activity against Helicobacter pylori NCTC 11637 measured after 72 hrs incubation by modified broth dilution method; format: functional
Pseudomonas aeruginosa [18] = assay: Anti-bacterial activity against non-lactose fermenting Pseudomonas aeruginosa ATCC 27853 measured after 24 hrs incubation by modified broth dilution method; details: ATCC 27853, 24 h
[19] = Cytotoxicity against SV40-immortalized non-tumorigenic human GES1 cells assessed as cell viability measured after 24 hrs by Alamar blue assay; format: toxicity, cell-based; procedure, shortened: as §1
Helicobacter pylori [20] = assay: Anti-bacterial activity against Helicobacter pylori Clinical isolate F1 measured after 72 hrs incubation by modified broth dilution method; format: functional
Pseudomonas aeruginosa [21] = assay: Bactericidal against non-lactose fermenting Pseudomonas aeruginosa ATCC 27853 measured after 24 hrs of incubation by broth microdilution method; details: ATCC 27853, 24 h, read-out: MBC99.9
Helicobacter pylori [22] = assay: Bactericidal activity against Helicobacter pylori Clinical isolate 23 measured after 72 hrs of incubation under microaerophilic conditions by modified broth dilution method; format: functional; details: read-out: MBC99.9; procedure, shortened: as §2

MIC (Helicobacter pylori [3]) [µg/mL] | MIC (Staphylococcus aureus [7]) [µg/mL] | MIC (Helicobacter pylori [9]) [µg/mL] | MIC (Escherichia coli [10]) [µg/mL] | MIC50 (Helicobacter pylori [16]) [µg/mL] | MIC90 (Helicobacter pylori [16]) [µg/mL] | MIC (Helicobacter pylori [17]) [µg/mL] | MIC (Pseudomonas aeruginosa [18]) [µg/mL] | MIC (Helicobacter pylori [20]) [µg/mL] | SMILES | MBC90 (Helicobacter pylori [1]) [µg/mL] | IC50 at 72 h [2] [µg/mL] | IC50 at 72 h [4] [µg/mL] | MBC (Helicobacter pylori [5]) [µg/mL] | IC50 at 24 h [8] [µg/mL] | MBC (Staphylococcus aureus [11]) [µg/mL] | MBC (Helicobacter pylori [12]) [µg/mL] | MBC (Helicobacter pylori [13]) [µg/mL] | IC50 at 48 h [14] [µg/mL] | MBC (Escherichia coli [15]) [µg/mL] | IC50 at 24 h [19] [µg/mL] | further results
4 (≈ 13.4 µM) | 2 (≈ 6.68 µM) | 2 (≈ 6.68 µM) | > 128 | 2 (≈ 6.68 µM) | 4 (≈ 13.4 µM) | 2 (≈ 6.68 µM) | > 128 | 2 (≈ 6.68 µM) | Cc1ccc(C(C)C)c(/N=N/c2ccc([N+](=O)[O-])cc2)c1O | 4 (≈ 13.4 µM) | 13.3 (≈ 44.3 µM) | 12 (≈ 40.2 µM) | 4 (≈ 13.4 µM) | 15.1 (≈ 50.3 µM) | 32 (≈ 107 µM) | 2 (≈ 6.68 µM) | 4 (≈ 13.4 µM) | 13.4 (≈ 44.7 µM) | > 128 | 15 (≈ 50.1 µM) | IC50 at 48 h [6]: 12.1 µg/mL (≈ 40.4 µM); MBC (Pseudomonas aeruginosa [21]): > 128 µg/mL; MBC (Helicobacter pylori [22]): 2 µg/mL (≈ 6.68 µM)
4 (≈ 13.4 µM) | 2 (≈ 6.68 µM) | 2 (≈ 6.68 µM) | > 128 | 2 (≈ 6.68 µM) | 4 (≈ 13.4 µM) | 2 (≈ 6.68 µM) | > 128 | 2 (≈ 6.68 µM) | Cc1cc(O)c(C(C)C)cc1/N=N/c1ccc([N+](=O)[O-])cc1 | 4 (≈ 13.4 µM) | 7.61 (≈ 25.4 µM) | 8.44 (≈ 28.2 µM) | 2 (≈ 6.68 µM) | 13.6 (≈ 45.4 µM) | 32 (≈ 107 µM) | 2 (≈ 6.68 µM) | 4 (≈ 13.4 µM) | 7.61 (≈ 25.4 µM) | > 128 | 12.1 (≈ 40.4 µM) | MBC (Pseudomonas aeruginosa [21]): > 128 µg/mL; MBC (Helicobacter pylori [22]): 2 µg/mL (≈ 6.68 µM)
